{
  "source": "paper PMC3835248",
  "about": "(Journal of the American Heart Association: Cardiovascular …, 2013)",
  "key": {"IκBα": {"tested_on": "IκBα", "assay": "Half-life of endogenous IκBα in Jurkat T cells", "type": "cell-based, human", "conditions": "1 μmol/L 30 minutes before cycloheximide, PMA/Iono-stimulated Jurkat", "summary_of_the_method": "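Jurkat T cells given cycloheximide 10 μg/mL. 30 min later, left unstimulated or given PMA 5 nmol/L plus ionomycin 2 μmol/L. Parallel samples had epoxomicin 1 μmol/L 30 min before cycloheximide. Cells sampled at […]; two-step hypotonic NP-40/0.45 mol/L NaCl lysates. Infrared quantitative immunoblot; signal normalised to β-actin, expressed as % of t0; mean±SD of ≥3 experiments.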"}, "importins α": {"tested_on": "importins α", "assay": "Competition of biotinylated peptides with native auto-inhibitory regions", "type": "binding, human", "conditions": "biotinylated peptide, Jurkat lysate, pull-down", "summary_of_the_method": "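Biotinylated peptides of importin α1, α3, α4, α5 and α7 auto-inhibitory regions, with biotinylated NLS and mutant NLS peptides, each added separately to whole-cell lysate of Jurkat T cells. Per pull-down protocol: 10 nmols peptide, lysate 1.5 mg/mL total protein, overnight. Complexes captured on streptavidin beads; importins detected by immunoblot.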"}, "Imp α1 [1]": {"tested_on": "Imp α1", "assay": "Competition binding assay, Imp α1", "parameters": "species or system human", "conditions": "free N50 0-300 μmol/L, Jurkat lysate 1.5 mg/mL", "summary_of_the_method": "(§1)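 Unlabelled N50 (0, 10, 30, 100, 300 μmol/L) incubated overnight at 4°C with unstimulated Jurkat lysate at 1.5, 0.3 or 0.05 mg/mL total protein. Unbound importins then pulled down with biotinylated N50 on streptavidin beads and quantified by immunoblot. Bead-bound signal without competitor set to 100%; percentage remaining per concentration, mean±SD of 3 independent experiments.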"}, "Imp α4 [2]": {"tested_on": "Imp α4", "assay": "Competition binding assay, Imp α4", "parameters": "species or system human", "conditions": "free N50 0-300 μmol/L, Jurkat lysate 1.5 mg/mL", "summary_of_the_method": "as §1"}, "Imp α3": {"tested_on": "Imp α3", "assay": "Importin binding", "parameters": "species or system human", "conditions": "HeLa S3 lysate compared to other cell types", "summary_of_the_method": "(§2)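 Biotinylated peptides (N-terminal biotin, 5-Gly spacer), 10 nmols, incubated overnight with whole-cell lysates of unstimulated Jurkat, HeLa S3 or EA.hy926 cells (Jurkat at 1.5 mg/mL total protein). Captured on streptavidin beads; immunoblotted for importins α1, α3, α4, α5, α7, β1, with GAPDH as nonspecific control. Binding strength judged from pulled-down versus lysate amount, alongside GAPDH-normalised importin abundance per cell type.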"}, "Imp α7": {"tested_on": "Imp α7", "assay": "Importin binding", "parameters": "species or system human", "conditions": "biotinylated peptide, whole cell lysates, SA-bead pull-down, immunoblot", "summary_of_the_method": "as §2"}, "Imp α5 [3]": {"tested_on": "Imp α5", "assay": "Importin binding", "parameters": "species or system human", "summary_of_the_method": "as §2"}, "GST-tagged Imp α5 ΔIBB": {"target": "GST-tagged Imp α5 ΔIBB (Homo sapiens, UniProt P52294)", "sequence (P52294 101-538 limits assumed, stated change not applied)": "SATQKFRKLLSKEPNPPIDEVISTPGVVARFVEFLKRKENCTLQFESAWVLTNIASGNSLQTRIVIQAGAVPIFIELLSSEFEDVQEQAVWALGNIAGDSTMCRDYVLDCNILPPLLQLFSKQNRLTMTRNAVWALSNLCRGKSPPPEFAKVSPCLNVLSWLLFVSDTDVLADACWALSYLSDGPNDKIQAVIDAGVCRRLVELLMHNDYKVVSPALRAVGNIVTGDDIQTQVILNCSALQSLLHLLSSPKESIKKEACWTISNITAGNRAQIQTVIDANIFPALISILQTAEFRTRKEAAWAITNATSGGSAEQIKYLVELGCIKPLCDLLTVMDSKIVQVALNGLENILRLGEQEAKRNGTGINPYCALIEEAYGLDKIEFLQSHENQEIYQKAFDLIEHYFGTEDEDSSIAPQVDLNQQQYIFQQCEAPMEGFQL", "assay": "Bio-Layer Interferometry", "type": "binding", "summary_of_the_method": "(§3)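 Human importin α1 or α5 lacking the importin-β-binding domain (aa 1-100), GST-tagged, expressed in E. coli BL21(DE3)-RIL as inclusion bodies. Refolded, GST-affinity purified and dialysed into pH 7.0 \"intracellular\" buffer. Biotinylated peptide (5 nmol/L) loaded on streptavidin biosensors, 10 min, 37°C. Protein at 50–200 nmol/L, 30°C, with GST alone as control. Association 15 min, dissociation 15 min; curves fitted 1:1 or 2:1; 3 independent experiments.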"}, "Imp α4 [4]": {"tested_on": "Imp α4", "assay": "Importin binding", "parameters": "species or system human", "conditions": "Jurkat T cell lysate compared to HeLa S3 and EA.hy926", "summary_of_the_method": "as §2"}, "Imp α5 [5]": {"tested_on": "Imp α5", "assay": "Competition binding assay, Imp α5", "parameters": "species or system human", "conditions": "free N50 0-300 μmol/L, Jurkat lysate", "summary_of_the_method": "as §1"}, "Imp α1 [6]": {"tested_on": "Imp α1", "assay": "Importin binding", "parameters": "species or system human", "summary_of_the_method": "as §2"}, "GST-tagged Imp α1 ΔIBB": {"tested_on": "GST-tagged Imp α1 ΔIBB", "assay": "Bio-Layer Interferometry", "type": "binding, human", "summary_of_the_method": "as §3"}},
  "note": "Entries after “also recorded” stand apart in the source; their conditions may differ.",
  "data": [
    {"molecule": "CC[C@H](C)[C@H](NC(=O)[C@H]([C@@H](C)CC)N(C)C(C)=O)C(=O)N[C@H](C(=O)N[C@@H](CC(C)C)C(=O)[C@@]1(C)CO1)[C@@H](C)O", "note": "[epoxomicin]", "values": [
      {"measurement": "effect on turnover of IκBα", "setting": "IκBα", "result": "drastically slowed turnover"}
    ]},
    {"molecule": "IQLRKQKREQQLFKRRNVELI [AR7]", "values": [
      {"measurement": "competition with native ARs of importins α", "setting": "importins α", "result": "successfully competed with native ARs of all importins α, including its own"}
    ]},
    {"molecule": "VQRKRQKLMP [N50]", "values": [
      {"measurement": "inhibition of Imp α1 binding to immobilized N50, in words", "setting": "Imp α1 [1]", "result": "slightly inhibited; also recorded: do not substantially inhibit binding"},
      {"measurement": "inhibition of Imp α4 binding to immobilized N50, in words", "setting": "Imp α4 [2]", "result": "slightly inhibited; also recorded: do not substantially inhibit binding"},
      {"measurement": "relative strength of interaction with Imp α3", "setting": "Imp α3", "result": "stronger"},
      {"measurement": "interaction with Imp α7", "setting": "Imp α7", "result": "inability to detect any interactions; also recorded: inaccessible to this peptide"},
      {"measurement": "relative strength of interaction with Imp α5", "setting": "Imp α5 [3]; all 3 cell types (Jurkat, HeLa S3, EA.hy926)", "result": "similarly strong in all 3 cell types"},
      {"measurement": "relative amount of Imp α5 bound to biotinylated N50", "setting": "Imp α5 [3]; compared with any of the other detected proteins", "result": "strikingly higher than any of the other detected proteins"},
      {"measurement": "binding to Imp α5, in words", "setting": "GST-tagged Imp α5 ΔIBB; BLI", "result": "specific, high‐affinity binding; also recorded: preferential and specific binding"},
      {"measurement": "maximum response with Imp α5 relative to maximum response with Imp α1", "setting": "GST-tagged Imp α5 ΔIBB; BLI, normalized by subtracting GST", "result": "more than 20 fold"},
      {"measurement": "relative strength of interaction with Imp α4", "setting": "Imp α4 [4]", "result": "stronger"},
      {"measurement": "competition with native ARs of importins α", "setting": "importins α", "result": "successfully competes"},
      {"measurement": "inhibition of Imp α5 binding to immobilized N50, in words", "setting": "Imp α5 [5]", "result": "tightly controlled by unlabeled peptide in all lysate total protein concentrations; also recorded: concentration dependent"},
      {"measurement": "relative strength of interaction with Imp α1", "setting": "Imp α1 [6]; EA.hy926 lysate compared to Jurkat T cells", "result": "weaker"},
      {"measurement": "relative strength of interaction with Imp α1", "setting": "Imp α1 [6]; HeLa S3 lysate compared to Jurkat T cells", "result": "weaker"},
      {"measurement": "binding to Imp α1, in words", "setting": "GST-tagged Imp α1 ΔIBB; BLI", "result": "not Imp α1; also recorded: nonspecific; also recorded: low affinity"}
    ]},
    {"molecule": "VQRDEQKLMP [N50M]", "values": [
      {"measurement": "BLI response with Imp α5", "setting": "GST-tagged Imp α5 ΔIBB; biotinylated peptide immobilized, Imp α5 ΔIBB 200 nmol/L", "result": "at the background level"},
      {"measurement": "BLI response with Imp α1", "setting": "GST-tagged Imp α1 ΔIBB; biotinylated peptide immobilized, Imp α1 ΔIBB 200 nmol/L", "result": "at the background level"}
    ]}
  ]
}
